Assay outcomes as filed in PubChem.
TAAR1 antag: human TAAR1 antagonism. Q96RJ0. AID 624466. CHO RD-HGA16 TAAR1, Fluo-8 calcium fluorescence, antagonist. actives 1.5% (n = 360,000). inhibition, % at 3 µM;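 active = inhibition above a per-plate cutoff, the mean inhibition of test compounds on that plate plus 3 SD, cut at about 49% in these data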;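 also: 0% = DMSO plus EC80 beta-PEA response and 100% = DMSO alone without agonist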
Target sequence (Q96RJ0 whole entry, looked up): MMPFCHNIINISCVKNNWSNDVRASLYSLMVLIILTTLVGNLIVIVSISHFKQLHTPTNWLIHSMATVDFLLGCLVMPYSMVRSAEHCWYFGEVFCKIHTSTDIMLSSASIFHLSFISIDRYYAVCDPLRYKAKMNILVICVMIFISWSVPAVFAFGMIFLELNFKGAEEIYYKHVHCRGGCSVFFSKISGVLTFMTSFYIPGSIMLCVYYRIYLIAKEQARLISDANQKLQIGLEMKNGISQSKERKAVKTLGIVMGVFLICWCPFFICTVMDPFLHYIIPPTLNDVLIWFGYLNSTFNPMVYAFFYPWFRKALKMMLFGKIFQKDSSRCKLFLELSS
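Test system – hTAAR1-expressing CHO RD-HGA16 cells, Gα16-coupled · Reagent – β-PEA at EC80 concentration, post-compound challenge · Compound dosing – 3 µM, single point · Timing – 140 s kinetic read after compound, 140 s after agonist · Detection – Fluo-8 intracellular calcium dye fluorescence, real-time kinetic reads · Control set – DMSO and EC80 PEA controls · Repeats – n of 1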
OX1R antag-1: antagonists of human orexin 1 receptor; CHO/OX1R cells, Fluo-8 calcium fluorescence, orexin A; inhibition, % at 5 µM; actives 0.43% (n = 330,000); AID 434989;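 active = inhibition above its plate's threshold, mean inhibition of all tested compounds on the plate plus 3 SD, cut at about 37% in these data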;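 also: 0% = orexin A challenge wells and 100% = SB-334867-A antagonist wells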
CHO parental Ca: counter-screen for OX1R antagonists: effect in parental CHO cells; AID 463079; actives 0.63% (n = 330,000); parental CHO-K1, ATP-induced calcium, Fluo-8 fluorescence; inhibition, % at 5.6 µM;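 active = inhibition above that plate's mean sample inhibition plus 3 SD, cut at about 26% in these data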;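 also: 0% = ATP-challenged DMSO wells and 100% = DMSO wells without ATP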
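Material: parental CHO cells / Compound: single nominal dose of 5.6 µM per compound / Signal: Fluo-8 fluorescence / Replicates: singlicate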
OX1R antag-2: antagonists of human orexin 1 receptor (OX1R); inhibition, % at 6.6 µM; OX1R-expressing cells, FRET antagonist read-out; actives 1.8% (n = 330,000); O43613; AID 485270; in the data active = inhibition mostly above about 38%, no sharp cut-off; inactive = mostly below about 40%;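 also: 0% = agonist challenge alone and 100% = reference antagonist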
NTR1 ag: agonists of human neurotensin receptor NTR1; NTR1-U2OS beta-arrestin-GFP spot imaging, agonist mode; activation, % at 20 µM; actives 0.17% (n = 330,000);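 active = activation at or above 40% of the spot to cytoplasm intensity ratio, with at least 20 cells analyzed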;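 also: 0% = DMSO without peptide and 100% = 100 nM NTR1 peptide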
Target sequence (P30989 whole entry, looked up): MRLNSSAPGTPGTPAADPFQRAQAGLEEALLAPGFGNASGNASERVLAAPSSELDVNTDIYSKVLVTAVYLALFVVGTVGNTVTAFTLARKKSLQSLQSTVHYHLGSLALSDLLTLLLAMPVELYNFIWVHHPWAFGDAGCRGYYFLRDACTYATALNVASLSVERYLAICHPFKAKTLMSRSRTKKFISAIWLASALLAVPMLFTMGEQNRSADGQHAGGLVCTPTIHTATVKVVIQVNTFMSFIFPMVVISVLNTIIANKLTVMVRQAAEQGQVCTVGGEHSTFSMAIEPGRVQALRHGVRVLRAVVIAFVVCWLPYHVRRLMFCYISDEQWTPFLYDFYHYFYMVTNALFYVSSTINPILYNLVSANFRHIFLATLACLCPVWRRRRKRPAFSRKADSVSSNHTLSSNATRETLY
TAAR1 agonist: agonists of human TAAR1 | CHO RD-HGA16 TAAR1, Fluo-8 calcium fluorescence; vehicle wells 0%, saturating PEA agonist 100% | actives 0.99% (n = 360,000) | activation, % at 3 µM | Q96RJ0;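 active = activation above the mean activation of all test compounds in the run plus 3 SD, cut at about 38% in these data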
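Benchmarks: low control DMSO, high control PEA (EC100); System: CHO RD-HGA16 cells carrying human TAAR1 plus Gα16; Detection: Fluo-8 fluorescence, 5 s baseline then 140 s kinetic read; Schedule: 17-24 h plating, Fluo-8 75 min 37 °C, 30 min RT; Read-out basis: % activation from peak over basal fluorescence ratio, DMSO-to-PEA scaled.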
nonsel antag count: nonselective antagonism, TAAR1 counter-screen | counterscreen cell line, calcium fluorescence, antagonist mode | actives 77% (n = 2,400) | AID 651780 | inhibition, % at 3 µM | shares compounds with TAAR1 antag; in the data active = inhibition above about 22%;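 also: CHO-Ga16 host cells stimulated with ATP at an EC80 level; 0% = agonist EC80 plus vehicle and 100% = vehicle without agonist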
TAAR1 antag conf: confirmation of human TAAR1 antagonists; shares compounds with TAAR1 antag; TAAR1-expressing cells, fluorescence antagonist read-out; inhibition, % at 3 µM; actives 40% (n = 2,400); AID 651785; in the data active = inhibition above about 49%;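 also: CHO-Ga16 host cells challenged with agonist PEA near its EC80; 0% = agonist at EC80 plus vehicle and 100% = vehicle with no agonist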
Ga16 ag counter: nonselective Ga16 agonist in TAAR1 antagonist counter-screen. shares compounds with TAAR1 antag. Ga16-expressing cells, calcium fluorescence, agonist counterscreen. activation, % at 3 µM. actives 18% (n = 2,400). AID 651953; in the data active = activation above about 12%;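 also: 0% = vehicle wells and 100% = saturating stimulus response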
TAAR1 ag counter: counter-screen for human TAAR1 antagonists: TAAR1 agonists; AID 651955; actives 2% (n = 2,400); activation, % at 3 µM; shares compounds with TAAR1 antag; hTAAR1 cell line, fluorescence activation, agonist mode; in the data active = activation above about 37%;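 also: CHO cells stably expressing TAAR1 with calcium dye readout; 0% = DMSO vehicle and 100% = full agonist response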
An asterisk follows results filed as active. Shown are actives, neighbours in structure and some others; about 4% of the full set was active somewhere.

What do the screens show for `COc1cc(C(=O)NCCOc2cccc3cccnc23)cc(OC)c1OC`?
TAAR1 antag: 74*; OX1R antag-1: -18; CHO parental Ca: 2; OX1R antag-2: 18; NTR1 ag: 1; TAAR1 agonist: 20; nonsel antag count: 34*; TAAR1 antag conf: 55*; Ga16 ag counter: 11; TAAR1 ag counter: 12

Results for COc1cc(CCc2ccccc2)c(C(=O)O)c(O)c1CC=C(C)C ?
TAAR1 antag: 26; TAAR1 agonist: -3

How did COc1ccccc1CCn1cnc(-c2cccc(F)c2)c1CC(C)C do in these assays?
TAAR1 antag: 51*; TAAR1 agonist: 19; nonsel antag count: 35*; TAAR1 antag conf: 67*; Ga16 ag counter: 16*; TAAR1 ag counter: 55*

How did Cc1ccc(S(=O)(=O)N(C)C)cc1NC(=O)c1cc(-c2ccncc2)nc2ccccc12 do in these assays?
TAAR1 antag: 54*; OX1R antag-1: -22; CHO parental Ca: -2; OX1R antag-2: -1; NTR1 ag: 1; TAAR1 agonist: 12; nonsel antag count: 21; TAAR1 antag conf: 34; Ga16 ag counter: 7; TAAR1 ag counter: 10

Results for O=C(NCc1ccco1)c1cc(-c2ccccc2)nc2ccccc12 ?
TAAR1 antag: 47; OX1R antag-1: -30; CHO parental Ca: -25; OX1R antag-2: 42; NTR1 ag: 0; TAAR1 agonist: 8

How did O=C(CSc1nc(-c2ccccc2)cs1)NC(=O)NCc1ccco1 do in these assays?
TAAR1 antag: 54*; OX1R antag-1: -13; CHO parental Ca: -9; OX1R antag-2: 15; NTR1 ag: 8; TAAR1 agonist: 7; nonsel antag count: 30*; TAAR1 antag conf: 42; Ga16 ag counter: 5; TAAR1 ag counter: 2

Results for Cc1cc(C)nc(SCCN(C)C)n1 ?
TAAR1 antag: 8; OX1R antag-1: -1; CHO parental Ca: -4; OX1R antag-2: 2; NTR1 ag: 0; TAAR1 agonist: 9

What do the screens show for `O=C(N/N=C/c1cccc(OC(=O)c2ccccc2Cl)c1)c1cccnc1`?
TAAR1 antag: 54*; OX1R antag-1: -16; CHO parental Ca: -21; OX1R antag-2: 14; NTR1 ag: 4; TAAR1 agonist: 14; nonsel antag count: 21; TAAR1 antag conf: 33; Ga16 ag counter: 9; TAAR1 ag counter: 12

How did Cc1sc2ncnc(N3CCC(C(=O)N(C)CC(=O)Nc4ccccc4Br)CC3)c2c1C do in these assays?
TAAR1 antag: 63*; OX1R antag-1: -25; CHO parental Ca: -31; OX1R antag-2: 24; NTR1 ag: 4; TAAR1 agonist: 10; nonsel antag count: 27*; TAAR1 antag conf: 44; Ga16 ag counter: 9; TAAR1 ag counter: 8

Results for C[C@H]1COc2cc(NCCO)ccc2S(=O)(=O)N1 ?
TAAR1 antag: -12; TAAR1 agonist: 1

What do the screens show for `O=c1c2ccc([N+](=O)[O-])cc2ncn1CCOc1ccccc1`?
TAAR1 antag: 77*; OX1R antag-1: -22; CHO parental Ca: -13; OX1R antag-2: 68*; NTR1 ag: 2; TAAR1 agonist: 16; nonsel antag count: 26*; TAAR1 antag conf: 62*; Ga16 ag counter: 10; TAAR1 ag counter: 9

How did C[C@H](O)[C@@H]1CN2CCc3ccc(-c4ccc5c(c4)OCO5)cc3[C@@H]2C[C@@H]1N(C)Cc1ccccc1 do in these assays?
TAAR1 antag: -5; TAAR1 agonist: 0

What do the screens show for `CCc1nc2ccc(C(=O)NCCOc3ccc(OC)cc3)cn2c1N(C)Cc1cccs1`?
TAAR1 antag: 62*; TAAR1 agonist: 0; nonsel antag count: 29*; TAAR1 antag conf: 33; Ga16 ag counter: 5; TAAR1 ag counter: 1

What do the screens show for `CN1C(=O)c2ccc(C(=O)Nc3cccnc3)cc2C1=O`?
TAAR1 antag: -6; NTR1 ag: 2; TAAR1 agonist: 1

What do the screens show for `O=C(NCc1ccccc1)C1=C[C@H](c2coc3ccccc3c2=O)C[C@H](OCc2ccc(CO)cc2)O1`?
TAAR1 antag: 32; OX1R antag-1: -39; CHO parental Ca: -26; OX1R antag-2: 6; NTR1 ag: 0; TAAR1 agonist: 19

Results for CNC(=O)c1ccsc1NC(=O)C1CCN(S(=O)(=O)c2ccc(Cl)s2)CC1 ?
TAAR1 antag: 58*; OX1R antag-1: -20; CHO parental Ca: -8; OX1R antag-2: 5; NTR1 ag: 10; TAAR1 agonist: 12; nonsel antag count: 29*; TAAR1 antag conf: 47; Ga16 ag counter: 15*; TAAR1 ag counter: 30

Results for Fc1ccc(C(CCCn2nnc(-c3cccnc3)n2)c2ccc(F)cc2)cc1 ?
TAAR1 antag: 90*; OX1R antag-1: 48*; CHO parental Ca: 35*; OX1R antag-2: 41; NTR1 ag: 6; TAAR1 agonist: 17; nonsel antag count: 39*; TAAR1 antag conf: 58*; Ga16 ag counter: 9; TAAR1 ag counter: 4

Results for COc1cc2c(cc1OC)C1=C(C#N)CN(C3CCCCC3)CN1CC2 ?
TAAR1 antag: 53*; OX1R antag-1: -31; CHO parental Ca: -19; OX1R antag-2: 7; NTR1 ag: 0; TAAR1 agonist: 8; nonsel antag count: 23*; TAAR1 antag conf: 34; Ga16 ag counter: 10; TAAR1 ag counter: 7

Results for CCOc1ccccc1NC(=O)CSc1nc2cc(O)ccc2c(=O)n1-c1ccc(OC)c(OC)c1 ?
TAAR1 antag: -22; OX1R antag-1: -12; CHO parental Ca: -4; OX1R antag-2: 0; NTR1 ag: 10; TAAR1 agonist: 16

Results for Cc1csc(CN(C)C(=O)CC2C(=O)NCCN2Cc2ccc(F)c(F)c2)n1 (stereo unspecified) ?
TAAR1 antag: -7; OX1R antag-1: -10; CHO parental Ca: -11; OX1R antag-2: 15; NTR1 ag: 0; TAAR1 agonist: 1
